# High-throughput results (PubChem BioAssay)
# CHRM5 antagonist: human M5 muscarinic receptor antagonists, primary screen, CHO cells, Fluo-8 calcium fluorescence. 360,000 tested, 0.59% active. CHO-hM5 cells, ACh EC80. inhibition, % at 3 µM. Muscarinic acetylcholine receptor M5 (Homo sapiens), P08912. AID 624040, 2012;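 active means inhibition above a per-plate cutoff, the mean of that plate's test compounds plus 3 SD, cut at about 27% in these data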;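 further: 0% = acetylcholine EC80 with DMSO and 100% = DMSO without agonist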
# M5 ag: human M5 muscarinic receptor agonists, primary screen, CHO-K1 cells, Fluo-8 calcium fluorescence. CHO-K1 hM5 cells; 0% DMSO wells, 100% maximal acetylcholine response. activation, % at 3 µM. 360,000 tested, 0.19% active. AID 624037, 2012;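 active means activation above the run's mean over test compounds plus 3 SD, cut at about 23% in these data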;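 further: signal is peak over basal fluorescence ratio across the kinetic read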
# M5 PAM: human M5 muscarinic receptor positive allosteric modulators, primary screen, CHO-K1 cells, Fluo-8 calcium fluorescence; Muscarinic acetylcholine receptor M5 (Homo sapiens), P08912; 360,000 tested, 0.3% active; CHO-K1 hM5, ACh EC20 PAM; 0% = ACh EC20, 100% = ACh EC100; activation, % at 3 µM;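 active means activation above the run cutoff, the mean activation of all test compounds plus 3 SD, cut at about 18% in these data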
#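 Assay system – human M5 receptor in CHO-K1 cells · Read-out – % activation, ACh-normalized · Technique – Fluo-8 calcium fluorescence · Dosing – single-point, 3 µM nominal · Incubation – Fluo-8 loading 80 min at 37 °C plus 30 min room temperature · Repeats – singlicate, one well per test compound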
# CHRM4 antagonist: human M4 muscarinic receptor antagonists, primary screen, CHO cells, Fluo-8 calcium fluorescence; inhibition, % at 3 µM; 360,000 tested, 0.73% active; CHO-hM4 cells, ACh EC80;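 active means inhibition above its plate's cutoff, the mean inhibition of sample wells plus 3 SD, cut at about 27% in these data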;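 further: 0% = acetylcholine EC80 with DMSO and 100% = DMSO without agonist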
# Target sequence (P08173 whole entry, looked up): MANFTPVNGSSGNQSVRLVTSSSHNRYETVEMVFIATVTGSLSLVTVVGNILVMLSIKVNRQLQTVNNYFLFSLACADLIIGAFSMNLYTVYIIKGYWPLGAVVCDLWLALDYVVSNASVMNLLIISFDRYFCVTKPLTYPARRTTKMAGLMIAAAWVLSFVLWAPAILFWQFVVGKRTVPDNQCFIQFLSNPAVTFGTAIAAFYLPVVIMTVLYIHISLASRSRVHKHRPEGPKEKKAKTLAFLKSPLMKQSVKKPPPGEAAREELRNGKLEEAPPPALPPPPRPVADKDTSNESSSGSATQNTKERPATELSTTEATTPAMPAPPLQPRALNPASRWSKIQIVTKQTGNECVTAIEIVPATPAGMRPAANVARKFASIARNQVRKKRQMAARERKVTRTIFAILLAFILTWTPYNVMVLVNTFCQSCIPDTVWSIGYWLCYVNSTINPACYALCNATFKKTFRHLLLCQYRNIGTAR
# CHRM4 PAM: human M4 muscarinic receptor positive allosteric modulators, primary screen, CHO-K1 cells, Fluo-8 calcium fluorescence; Muscarinic acetylcholine receptor M4 (Homo sapiens), P08173; CHO-K1 hM4/Gqi5, ACh EC20; 0% = ACh EC20, 100% = maximal ACh; activation, % at 3 µM; 360,000 tested, 0.4% active; AID 624126, 2012;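 active means activation above its plate's cutoff, the mean activation of sample wells plus 3 SD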
# M4 ag: human M4 muscarinic receptor agonists, primary screen, CHO-K1 cells, Fluo-8 calcium fluorescence; Muscarinic acetylcholine receptor M4 (Homo sapiens), P08173; activation, % at 3 µM; 360,000 tested, 0.14% active; CHO-K1 hM4/Gqi5; vehicle 0%, full acetylcholine response 100%;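 active means activation above the run mean over all test wells plus 3 SD, cut at about 32% in these data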;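 further: peak over basal fluorescence ratio per well then scaled between controls; 0% = DMSO wells and 100% = acetylcholine at EC100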
# * = called active by the depositor. Only some compounds are listed: those with a hit (about 1.8% of all), similar ones and a draw of the others.
SMILES,CHRM5 antagonist,M5 ag,M5 PAM,CHRM4 antagonist,CHRM4 PAM,M4 ag
COCC(C)NS(=O)(=O)c1ccc(NC(=O)c2ccccn2)cc1 (centres undefined),30*,-3,-18,-9,-6,1
OC(c1ccc(F)c(F)c1)c1nc(-c2ccoc2)cs1 (centres undefined),5,-1,-1,-12,3,1
COc1ccc(CNC(=O)CSc2nn3c(=O)c(C(C)(C)C)nnc3s2)cc1OC,1,-9,-5,-3,-3,4
COC(=O)c1c(C(=O)OC)c(-c2ccc(Br)cc2)n2c1CS(=O)C2 (centres undefined),7,0,-3,-2,2,0
CCOC(=O)c1ccc2ncc(C(=O)OCC)c(NCCCN3CCOCC3)c2c1,-3,-2,5,3,5,1
CCC(C)(C#CCN1CCCCC1)OCCC#N (centres undefined),60*,-8,-18,47*,-16,0
CCc1cccc(NS(=O)(=O)c2c(C)nc3sc(CC)nn3c2=O)c1,30*,-2,-23,29*,-18,7
CC1=C(C)C(=O)C(N2CCOCC2)=CC1=O,12,7,21*,2,9,2
O=C(COC(=O)/C=C/c1ccc(Cl)cc1Cl)NCCC1=CCCCC1,24,6,27*,28*,11,1
NC(=O)c1cccc(-c2ccnc3c2CC(C(=O)NCc2ccccc2)O3)c1 (centres undefined),0,0,-1,-22,5,3
CC(C)c1ccc(NC(=O)CN(C)C2=NS(=O)(=O)c3ccccc32)cc1,4,0,-5,7,2,3
NC(=O)c1nc(C(=O)N2CCN(c3ccccc3)CC2)c2ccccc2n1,-10,3,20*,-12,17,1
CC(C)CC1C(=O)N(Cc2cn(Cc3ccco3)nn2)CCS(=O)(=O)N1Cc1ccc(-c2ccccc2)cc1 (centres undefined),0,-1,7,6,-1,8
CN(C(=O)CCNC(=O)Cn1cnc2ccccc2c1=O)c1ccccc1F,18,-4,-5,11,-4,1
CC(C)NC(=O)C(c1ccc(F)cc1)N(Cc1ccco1)C(=O)CCC(=O)Nc1ccccn1 (centres undefined),0,2,-1,-7,8,2
COc1ccc(NC(=O)Nc2ccc3c(c2)N(C)C(=O)CS3)cc1Cl,31*,9,-24,17,-15,22
COc1ccc(-n2ncc3c2CC(C)(C)CC3NC(=O)c2ccc(OC)o2)cc1 (centres undefined),1,-2,-3,-6,1,0
CCOC(=O)c1c(NC(=O)CN(CC)CC)sc2c1CCN(C(=O)OCC)C2,16,2,-8,-3,7,0
COc1ccc(NC(=O)CSc2nncn2N)c(OC)c1,-1,4,5,-2,-7,0
Cc1cccc(NC(=O)CC2NC3CCCCC3NC2=O)c1 (centres undefined),-5,-8,24*,8,1,0
COCCCN1CCN(C2Cc3ccccc3Sc3ccc(Cl)cc32)CC1 (centres undefined),30*,1,-18,6,-33,15
O=C(Nc1ccccc1Br)C1CC(=O)N(c2ccc3c4c(cccc24)CC3)C1 (centres undefined),-3,-6,1,0,9,6
COc1ccc(NC(C)=O)cc1S(=O)(=O)NC(C)c1ccc(-n2ccnc2)cc1 (centres undefined),1,1,0,2,0,0
O=C(Nc1ccc2c(c1)OCCO2)C(c1ccnc2ccccc12)N1CCN(c2ccc(C(F)(F)F)cn2)CC1 (centres undefined),8,14,15,0,-2,3
O=C(CN1C(=O)C(=O)N(C2CCCC2)C1=O)Nc1ccc([N+](=O)[O-])cc1,-7,3,4,-4,4,5
SMILES,CHRM5 antagonist,M5 ag,M5 PAM,CHRM4 antagonist,CHRM4 PAM,M4 ag
O=C(Nc1cccc([N+](=O)[O-])c1)Nc1ccc2c(c1)CCC2,35*,6,-14,1,-5,18
CS(=O)(=O)Nc1ccc(C(=O)N2CCCCC2)cc1,-4,0,-8,-3,23*,3
COc1ccc(C2=Nn3c(nnc3-c3ccccc3OC)SC2)cc1OCC1CC1,-3,-11,-6,4,12,2
O=C(NCCn1cc(SCc2ccc(F)cc2)c2ccccc21)c1ccccc1F,4,1,-16,28*,-12,9
COc1ccc(CN([C@H](CO)CC(C)C)S(=O)(=O)N(Cc2ccccc2)[C@H](CO)CC(C)C)cc1,18,-1,-32,41*,-10,17
CC(CC(=O)Nc1nnc(CC(C)(C)C)s1)c1ccccc1 (centres undefined),-8,4,22*,-10,2,1
O=C(N/N=C/c1ccco1)c1cccc([N+](=O)[O-])c1,-9,-1,5,1,28*,1
O=C(Nc1cccc(S(=O)(=O)Nc2ccc(Cl)cc2)c1)c1ccc(Cl)nc1,35*,5,-20,30*,-15,16
COC(=O)/C=C1\OC(C2CC2)c2ccccc21 (centres undefined),9,2,2,13,-1,0
c1ccc(-c2nn3nnnc3c3ccccc23)cc1,2,0,-2,5,-3,0
CCOc1ccc(S(=O)(=O)NCC(=O)OCc2nnc(-c3ccccc3)o2)cc1,-1,2,-4,10,0,2
Cc1ccc(CN2CCC(n3nccc3NC(=O)CCOc3ccccc3)CC2)cc1C,13,-6,-5,-9,1,3
Cc1cccc(C)c1NC(=O)COC(=O)c1c2c(nc3ccccc13)/C(=C\c1ccc3c(c1)OCO3)CCC2,23,49*,-21,37*,-22,88*
C=CCN(C(=O)C1CC(=O)N(C2CCCC2)C1)c1nc(-c2ccc(S(C)(=O)=O)cc2)cs1 (centres undefined),19,13,-44,19,-13,32*
COc1ccccc1-c1c(C(F)(F)F)oc2cc(OC(=O)c3ccc([N+](=O)[O-])cc3)ccc2c1=O,3,7,-6,-8,21*,8
O=C(CSc1nc2ccccc2o1)Nc1ccc(N2CCOCC2)c(Cl)c1,28*,7,-14,16,-7,13
O=C(N/N=C/c1ccncc1)c1nc(-c2ccccc2)n2c1CCCCC2,10,-4,-5,29*,-1,2
